# Assay results from different studies.
# Lines come from different studies, so protocols differ.
# Observed: enzyme activity
# Mode: inhibitor
# gag-pol reverse transcriptase: Gag-Pol polyprotein, reverse transcriptase (gag-pol, Human immunodeficiency virus type 1 group M subtype B, UniProt P04585)
# gag-pol protease: Gag-Pol polyprotein, protease (gag-pol, Human immunodeficiency virus type 1 group M subtype B, UniProt P04585)
SMILES,target,technique,quantity,value
N#Cc1cn(Cc2ccccc2)c2ncc(Br)cc12,gag-pol reverse transcriptase,FRET,IC50,> 100000 nM
COc1ccc(S(=O)(=O)N(CC(C)C)C[C@@H](O)[C@H](Cc2ccccc2)NC(=O)OC2CO[C@H]3OCC(F)(F)[C@@H]23)cc1 (stereo partly shown),gag-pol protease,,Ki,0.022 nM
COc1ccc2c(c1)OCCCCCCCCCN(C[C@@H](O)[C@H](Cc1ccccc1)NC(=O)O[C@H]1CO[C@H]3OCC[C@H]31)S2(=O)=O,gag-pol protease,,Ki,< 0.7 nM
C=CCCc1c(O)cccc1C(=O)N[C@@H](Cc1ccc(OCC=C)cc1)[C@H](O)CN(CC(C)C)S(=O)(=O)c1ccc(OC)cc1,gag-pol protease,,Ki,5 nM
O=C(O)Cc1ccc(O)c(O)c1,"Gag-Pol polyprotein, integrase (gag-pol, Human immunodeficiency virus type 1 group M subtype B, UniProt P04585)",,IC50,> 25000 nM
CC(C)C[C@H]1C(N2CC[C@H](N3C(=O)C=C(OC(C)(C)C)[C@@H]3C)C2)=CC(=O)N1[C@H]1CCN(C2=CC(=O)N[C@H]2Cc2ccccc2)C1,gag-pol protease,fluorescence,IC50,54900 nM
Cc1ccc(-c2cnc3c(c2)c(C#N)cn3Cc2ccccc2)cc1,gag-pol reverse transcriptase,FRET,IC50,> 100000 nM
COc1ccc(S(=O)(=O)N(CC(C)C)C[C@@H](O)[C@@H]2Cc3ccc(cc3)OCC=CCCc3c(O)cccc3C(=O)N2)cc1,gag-pol protease,,Ki,0.2 nM
O=C1c2c(O)ccc(O)c2C(=O)c2c(NCCNCCO)ccc(NCCNCCO)c21,gag-pol reverse transcriptase,,IC50,6300 nM
CC(C)CN(C[C@@H](O)[C@H](Cc1ccccc1)NC(=O)O[C@H]1CCO[C@H]2OCC[C@H]21)S(=O)(=O)c1ccc(C(=O)O)cc1,gag-pol protease,,Ki,0.0076 nM
C[C@H](Cn1cnc2c(N)ncnc21)OCP(=O)(O)O,gag-pol reverse transcriptase,,IC50,950 nM
CC1(C)CC(=O)c2cc3c(C#N)cn(Cc4ccccc4)c3nc2C1,gag-pol reverse transcriptase,FRET,IC50,> 10000 nM
C=CCCOc1ccc(C[C@H](NC(=O)c2cccc(O)c2CCC=C)[C@H](O)CN(CC(C)C)S(=O)(=O)c2ccc(OC)cc2)cc1,gag-pol protease,,Ki,7 nM
